PubChem BioAssay AID1899 (The Scripps Research Institute Molecular Screening Center, 2009)
Screen size: about 300,000 compounds; about 1,000 (0.33%) were called active. Many of the other results were omitted from the sample, so actives are more common in it than they were. Unmarked numbers belong to inactive results.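 How the source made its calls: active means inhibition above the mean of all tested compounds plus 3 SD, set per screening campaign (cut at about 45% in these data); inactive means the rest.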

system: HCV core protein (residues 1-106) dimerization; assay: blockers of core106 self-association – biochemical, TR-FRET, high-throughput, primary screen (AID 1899); details: TR-FRET GST/Flag-core106 dimerization, 1536-well; at 5 µM; stronger effect = higher value
Summary of the method: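 Material: GST/Flag-tagged HCV core106 proteins. Incubation: 4 h, 22.5 °C incubation. Read-out basis: inhibition (%) from 671 over 617 nm ratio. Measured by: TR-FRET, excitation 340 nm, emission 617 and 671 nm.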

Structure (SMILES) | inhibition
Cc1cccc(C2=N/C(=C/c3cccs3)C(=O)O2)c1 | 2.89%
COc1cccc(OCc2cc(/C=N/NC(=O)c3nc(Cl)c(Cl)c(N)c3Cl)ccc2OC)c1 | 58.9% (active)
Cn1nnnc1SCC(=O)N1CCN(C(c2ccccc2)c2ccccc2)CC1 | 2.43%
Cc1cc(/C=C2/C(=N)N3C(=NC2=O)SN=C3S(C)(=O)=O)c(C)n1-c1ccccc1 | 18.8%
Cc1ccc(C(=O)O)cc1-c1ccc(/C=C2\SC(=O)N(CC(=O)Nc3ccc4c(c3)OCO4)C2=O)o1 | 4.8%
Cc1nn2c(c1-c1ccccc1)N=C(c1ccco1)CC2c1ccccc1 (stereo not drawn) | 54.2% (active)
CSc1nc(-c2ccco2)nn1C(=O)CCc1ccccc1 | -2.5%
O=C(NCc1ccccn1)c1ccc2nc(-c3ccco3)c(-c3ccco3)nc2c1 | 77.7% (active)
CCOc1ccc(-c2nnn(CC(=O)N3CCN(c4ccc(OC)cc4)CC3)n2)cc1OCC | 7.89%
CN1C/C(=C/c2cccs2)C(=O)/C(=C\c2cccs2)C1 | 6.47%
Cc1cc(C)cc(NC(=O)NCc2ccccn2)c1 | -2.74%
Cc1ccc(OCC(=O)Nc2nnc(-c3ccco3)s2)cc1 | 2.47%
CC(C)(C)CC(=O)Nc1nnc(SCC(=O)NCc2cccs2)s1 | 10.5%
O=C(Nc1ccccc1C(=O)O)c1ccc(N2C(=O)C3CC=CCC3C2=O)cc1 (stereo not drawn) | -0.72%
O=C(Nc1ccccc1C(=O)N1CCCCC1)c1ccco1 | -1.76%
O=C1CN(C(=O)COc2c(Cl)cccc2Cl)c2ccccc2N1 | 1.42%
CCOC(=O)CSC1=C(C#N)C(c2sccc2C)CC(=O)N1 (stereo not drawn) | 6.38%
Cc1ccc(C)c(OCCC(=O)Nc2cccc(S(=O)(=O)N3CCCC3)c2)c1 | -2.89%
CN1C(=O)/C(=C/c2ccco2)SC1=Nc1cccc(C(=O)O)c1 | 1.21%
Cc1ccc(NS(=O)(=O)c2c(C)[nH]c(=O)[nH]c2=O)cc1C | -1.79%
Cc1ccc(NC(=O)CN(C)C(=O)COC(=O)C(C)(C)Oc2ccc(Cl)cc2)cc1 | 2.08%
O=C(Nc1ccc(S(=O)(=O)Nc2nccs2)cc1)c1cc(=O)[nH]c2ccccc12 | 2.23%

Structure (SMILES) | inhibition
CC(C(=O)N=Nc1c(O)n(C)c2ccc(Br)cc12)n1cnc2ccccc2c1=O (stereo not drawn) | 11.6%
COc1cccc2c(C)c(C(=O)O)[nH]c12 | 52.9% (active)
CCOC(=O)C(=CNNc1ccsc1C(=O)OC)C(=O)OCC | -1.96%
Cc1ccc(S(=O)(=O)N/N=C\c2cc3c(cc2[N+](=O)[O-])OCO3)cc1 | 2.28%
CC(=O)N1CCN(C(=O)c2cc(-c3ccc(C)o3)nc3ccccc23)CC1 | 1.32%
CC(=O)c1c(Nc2ccccc2)sc(C(=O)c2ccccc2)c1C | -11.1%
O=C(NCCN1CCN(C(=O)c2cccc([N+](=O)[O-])c2)CC1)C(=O)NCc1ccc(Cl)cc1 | -0.22%
Cc1ccc(C)c(NS(=O)(=O)c2c(C)[nH]c(C)c2C(=O)N2CCCCC2)c1 | -13.2%
CCOc1ccccc1NC(=O)Cn1nnc(C(=O)NCc2cccs2)c1N | -5.57%
CC(C)C(C)(C#N)NC(=O)CSc1nc2scc(-c3ccccc3)c2c(=O)[nH]1 (stereo not drawn) | 13.3%
N#CC1=C(N)Oc2c(sc3ccccc23)C1c1ccco1 (stereo not drawn) | 54.5% (active)
Cc1noc(/C=C/c2ccco2)c1S(=O)(=O)N1CCC(C(=O)Nc2ccc(Cl)cn2)CC1 | 9.46%
CN(NC(=O)C1CC(=O)N(c2ccccc2)C1)C1=NS(=O)(=O)c2ccccc21 (stereo not drawn) | 1.86%
COc1ccc(C(=O)COC(=O)Cn2cnc3c2c(=O)n(C)c(=O)n3C)c(OC)c1 | -0.66%
Cc1cccc(NC(=O)CN2CCCN(S(=O)(=O)c3ccc(Br)s3)CC2)c1 | 3.89%
COc1ccc(N2CCN(C(=O)CSc3nc4cc(OC)c(OC)cc4cc3C#N)CC2)cc1 | 53.1% (active)
CCOC(=O)C1(CC2CCCCO2)CCN(Cc2nc(-c3cccs3)oc2C)CC1 (stereo not drawn) | -1.21%
C=CCC1(C#N)C(=S)NC(C)=C(C(=O)OCC)C1c1ccccc1 (stereo not drawn) | -0.47%
COc1ccc(/C=N/N=C/c2c[nH]c(=O)c(C#N)c2Nc2ccccc2)cc1 | 9.36%
O=c1nc2s/c(=C\c3ccco3)c(=O)n2nc1Cc1ccccc1 | 22.3%
CNc1nnc(-c2ccco2)s1 | -7.57%
COc1ccc2c(c1)C(c1cccs1)=NNC(c1cccnc1)=N2 | 48.7% (active)

Structure (SMILES) | inhibition
Cc1cc2c(cc1C)N(C(=O)CN1C(=O)c3ccccc3C1=O)C(C)(C)c1ssc(=S)c1-2 | 20.8%
Fc1ccc2c(c1)C(c1cccnc1)=NNC(c1cccs1)=N2 | -0.24%
CN1CCN(C(=O)N2c3ccccc3CCc3ccccc32)CC1 | -2.2%
CCC(c1nnnn1Cc1ccco1)N(CCc1ccccc1)Cc1cc2ccc(OC)cc2[nH]c1=O (stereo not drawn) | 14.3%
O=C(CCc1ccccc1)Nc1ccc(NC(=O)C2CC2)nc1 | 3.25%
COc1ccc2c(CC(=O)OCC(=O)NC(N)=O)coc2c1 | -9.08%
COc1cc(-c2cc(C(=O)OCC(=O)Nc3ccc4c(c3)OCO4)c3ccccc3n2)cc(OC)c1OC | 46.1% (active)
O=C(NCC(c1cccs1)N1CCOCC1)c1cc(-c2ccccn2)nc2ccccc12 (stereo not drawn) | 0.32%
COc1ccc2oc(=O)c(C(=O)NCc3ccccn3)cc2c1 | -1.18%
COc1ccc(/C=C/C(=O)NC(=S)N2CCCC(C(N)=O)C2)cc1 (stereo not drawn) | -10.7%
Cc1ccc(/C=C(\C#N)C(=O)Nc2cccc3ncccc23)o1 | 64.5% (active)
O=C(COc1ccc(/C=N/NC(=O)c2ccc(O)cc2)cc1)Nc1ccc([N+](=O)[O-])cc1 | 55.5% (active)
CCOc1cc(NC(=S)NCCCOC)c(OCC)cc1NC(=O)c1ccco1 | -1.9%
Cn1cncc1COC(=O)c1ccc(Cl)cc1 | 1.11%
COc1cccc(OC)c1CN(C)C(=O)c1cnccc1C(F)(F)F | -2.76%
CCC(C)(C)n1nnnc1CN1CCN(c2nc3ccc(C)cc3cc2C#N)CC1 | 20.6%
Cc1nn(-c2ccccc2)c2c1C(c1ccc(F)cc1)C(C#N)=C(N)O2 (stereo not drawn) | -4.93%
COc1ccc(C(=O)c2c3ccc([N+](=O)[O-])cc3[n+]([O-])n2CCCN)cc1 | 1.89%
O=C1Nc2cc(C(=O)N3CCN(c4ccc(F)cc4)CC3)ccc2NC1CSCc1cccc(F)c1 (stereo not drawn) | 17.5%
Cc1ccc(C(=O)Nc2cccc3ncccc23)cc1[N+](=O)[O-] | 4.3%
CN(C)/C(CN1CCCCC1)=C1\N=C(c2ccccc2)OC1=O | -2.51%
CCOC(=O)c1c(C)n(C)c2ccc(OC)c(NC(=O)CN3CCC4(CC3)OCCO4)c12 | -1.2%

Structure (SMILES) | inhibition
COc1ccc(OC)c(NC(=O)N[C@H](Cc2ccccc2)C(=O)NN)c1 | -4.04%
CCCc1nc2c(c(=O)c3ccccc3n2C)c(=O)n1-c1cc(C)cc(C)c1 | 16.2%
CN(C)c1ccc(C(=S)N2CCN(C(=S)Nc3ccc(Cl)cc3)CC2)cc1 | 13%
Cc1ccc(NC(=O)c2cc(-c3ccc(C)o3)nc3ccccc23)nc1 | 49.3% (active)
CCOC(=O)/C=c1\s/c(=C\c2ccc(C#N)cc2)c(=O)n1CC(=O)Nc1cccc(C)c1C | 11.6%
Cc1ccc(S(=O)(=O)c2c[nH]c3ccc(Cl)cc3c2=O)cc1 | 0.6%
CN(c1ccccc1)c1ccc(/C=c2\s/c(=C(/C#N)C(=O)C(C)(C)C)n(Cc3ccco3)c2=O)cc1 | 63.2% (active)
C=CCn1c(C)cc(C2=NNC(=NCC)SC2)c1C | -4.1%
CNC(=O)COC(=O)c1cc(-c2ccc(OC)cc2)nc2ccccc12 | 0.09%
Cc1cc(NC(=O)CCC(=O)N(CC(=O)NC2CCCC2)c2ccc(F)cc2)no1 | 0.03%
O=[N+]([O-])C(=c1ccc2c(c1)N1C3=C(CCCC3)CC3CCCCC31N=2)[N+](=O)[O-] (stereo not drawn) | 62.9% (active)
Nc1ccc2nc3c(=O)[nH]c(=S)[nH]c3nc2c1 | 47.1% (active)
COc1ccc(N2CCN(C(=O)CSc3nnc4ncccn34)CC2)cc1 | -2.8%
CCN(CC(=O)Nc1ccccc1OC)C(=O)Cn1cnc2ccccc2c1=O | 0.63%
Cc1ccc(-n2ncc3c2CC(C)(C)CC3NC(=O)CCc2cnn(C)c2)cc1 (stereo not drawn) | -3.34%
O=C(COc1ccc([N+](=O)[O-])cc1)Nc1ccc(N2CCCC2)cc1 | 9.26%
COc1ccc(NC(=O)c2cc(-c3cc(OC)c(OC)c(OC)c3)nc3ccccc23)c(OC)c1 | -2.9%
CN(C(=O)COc1nnc(-c2cccs2)c(-c2cccs2)n1)c1ccccc1 | 49% (active)
COc1ccc(NC(=O)Cn2ncn3c(cc4ccccc43)c2=O)c(OC)c1OC | 50.6% (active)
O=C(Cc1ccc(S(=O)(=O)N2CCCC2)s1)NC1CCCCCC1 | 48% (active)
COc1cc(OC)c(C(=S)N2CCCC2)cc1OC | 4.43%
COc1ccc(OCC(=O)Nc2nnc(-c3ccco3)s2)cc1 | 54.1% (active)
